Test results published in ChEMBL document CHEMBL3399928, “Design and synthesis of novel 2-(indol-5-yl)thiazole derivatives as xanthine oxidase inhibitors” (Bioorg Med Chem Lett, 2015).
pIC50: −log10 of the molar value.

Experiments:
[1] = Inhibition of butter milk Xanthine oxidase using xanthine as substrate preincubated for 3 mins by spectrophotometry
In short: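 Buttermilk xanthine oxidase at 0.05 U/mL in 50 mM phosphate buffer with test compound; reaction started with 200 µM xanthine stock. Uric acid formation read at 293 nm, with linear Vmax over 5 min taken as initial velocity. Inhibition was calculated against the uninhibited rate, and IC50 was taken as the concentration giving 50% inhibition.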

[2] = Half life in rat liver microsomes; assay type: ADME
Plasma = assay: Plasma concentration in Sprague-Dawley rat at 10 mg/kg, po; assay type: ADME, organism-based; set-up: dose 10 mg/kg, route oral; details: in vivo
In short: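 Oral dose of 10 mg/kg in Sprague-Dawley rats; plasma concentration measured 1 h after administration.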

Rattus norvegicus = assay: Inhibition of uric acid production in Sprague-Dawley rat at 10 mg/kg, po measured 1 hr post dose; assay type: functional
In short: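 Male SD rats (about 200 g) received potassium oxonate 300 mg/kg i.p. in 0.8% carboxymethylcellulose. One hour later, compound at 10 mg/kg in PEG400/ethanol (2:1) was given orally, and blood was sampled 1 h after dosing. Plasma uric acid was scaled with the normal group as 100% and the oxonate control as 0% inhibition. ANOVA with Dunnett's post-test was used.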

[3] = Cytotoxicity against primary rat hepatocytes; assay type: cell-based, Hepatocyte
[4] = Cmax in Sprague-Dawley rat at 10 mg/kg, po; assay type: ADME, organism-based; set-up: dose 10 mg/kg, route oral; details: in vivo
In short: (§1)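 Single oral dose of 10 mg/kg in Sprague-Dawley rats; plasma followed over 24 h; Cmax, Tmax, AUC, half-life and bioavailability derived from the plasma profile; n = 3.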

[5] = AUC (0 to last) in Sprague-Dawley rat at 10 mg/kg, po; assay type: ADME, organism-based; set-up: time 0 - last, dose 10 mg/kg, route oral; details: plasma; in short: as §1
[6] = AUC (0 to last) in Sprague-Dawley rat at 2 mg/kg, iv; assay type: ADME, organism-based; set-up: dose 2 mg/kg, route intravenous, time 0 - last; details: plasma
In short: (§2)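 Single intravenous dose of 2 mg/kg in Sprague-Dawley rats; AUC, half-life, clearance and Vd derived from the plasma profile; n = 3.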

[7] = AUC (0 to infinity) in Sprague-Dawley rat at 2 mg/kg, iv; assay type: ADME, organism-based; set-up: time infinity, dose 2 mg/kg, route intravenous; details: plasma; in short: as §2
[8] = Half life in Sprague-Dawley rat at 2 mg/kg, iv; assay type: ADME, organism-based; set-up: dose 2 mg/kg, route intravenous; details: in vivo; in short: as §2
[9] = Clearance in Sprague-Dawley rat at 2 mg/kg, iv; assay type: ADME, organism-based; set-up: dose 2 mg/kg, route intravenous; details: in vivo; in short: as §2
[10] = Volume of distribution in Sprague-Dawley rat at 2 mg/kg, iv; assay type: ADME, organism-based; set-up: dose 2 mg/kg, route intravenous; details: in vivo; in short: as §2
[11] = AUC (0 to infinity) in Sprague-Dawley rat at 10 mg/kg, po; assay type: ADME, organism-based; set-up: time infinity, dose 10 mg/kg, route oral; details: plasma; in short: as §1
[12] = Tmax in Sprague-Dawley rat at 10 mg/kg, po; assay type: ADME, organism-based; set-up: dose 10 mg/kg, route oral; details: in vivo; in short: as §1
[13] = Half life in Sprague-Dawley rat at 10 mg/kg, po; assay type: ADME, organism-based; set-up: dose 10 mg/kg, route oral; details: in vivo; in short: as §1
[14] = Oral bioavailability in Sprague-Dawley rat at 10 mg/kg; assay type: ADME, organism-based; details: in vivo; in short: as §1

Row | pIC50 [1] | half-life [2] | Structure (SMILES) | inhibition in vivo at 10 mg/kg (Rattus norvegicus) | also measured
1 | 8.38 | 1.32 h | Cc1nc(-c2ccc3c(c2)c([N+](=O)[O-])cn3C(C)C)sc1C(=O)O |  | 
2 | 7.80 | 0.11 h | Cc1nc(-c2ccc3c(c2)c(Cl)c(C)n3CC(C)C)sc1C(=O)O |  | 
3 | 8.25 |  | CC(=O)NCCn1cc(C#N)c2cc(-c3nc(C)c(C(=O)O)s3)ccc21 | 0% | Cp (Plasma): < 20 ng/mL
4 | 7.05 |  | COc1nc(-c2ccc3c(c2)c(C#N)cn3C(C)C)sc1C(=O)O |  | 
5 | 8.22 |  | Cc1nc(-c2ccc3c(c2)c(C#N)cn3CCNS(C)(=O)=O)sc1C(=O)O | 0% | 
6 | 7.92 |  | COCCn1cc([N+](=O)[O-])c2cc(-c3nc(C)c(C(=O)O)s3)ccc21 |  | 
7 | 8.26 | 1.76 h | Cc1nc(-c2ccc3c(c2)c(C#N)cn3CC(C)C)sc1C(=O)O |  | CC50 [3]: 82000 nM
8 | 6.05 |  | CC(C)n1cc(C#N)c2cc(-c3nc(C(F)(F)F)c(C(=O)O)s3)ccc21 |  | 
9 | 8.14 | 1.6 h | Cc1nc(-c2ccc3c(c2)c(Cl)cn3C(C)C)sc1C(=O)O |  | 
10 | 6.96 | 0.458 h | Cc1nc(-c2ccc3c(ccn3CC(C)C)c2)sc1C(=O)O |  | 
11 | 8.36 |  | CC(C)n1cc(C#N)c2cc(-c3ncc(C(=O)O)s3)ccc21 |  | Cmax [4]: 940 ng/mL; AUC(0-t) [5]: 5390 ng·h/mL
12 | 8.05 |  | COCC(C)n1cc(C#N)c2cc(-c3nc(C)c(C(=O)O)s3)ccc21 (configuration not stated) | 14.1% | 
13 | 8.31 |  | Cc1nc(-c2ccc3c(c2)c(C#N)cn3C(C)CF)sc1C(=O)O (configuration not stated) | 22.3% | 
14 | 7.97 |  | Cc1nc(-c2ccc3c(c2)c(C#N)c(C)n3C(C)C)sc1C(=O)O | 8.6% | 
15 | 8.41 |  | Cc1nc(-c2ccc3c(c2)c(C#N)cn3Cc2ccccc2)sc1C(=O)O | 10% | 
16 | 8.24 | 0.103 h | Cc1nc(-c2ccc3c(c2)c(Cl)cn3CC(C)C)sc1C(=O)O |  | 
17 | 8.52 |  | Cc1nc(-c2ccc3c(c2)c(C#N)cn3C(C)CO)sc1C(=O)O (configuration not stated) | 8.5% | 
18 | 8.46 |  | Cc1nc(-c2ccc3c(c2)c(C#N)cn3C(C)C)sc1C(=O)O | 60% | AUC(0-t) [6]: 12400 ng·h/mL; AUC(0-inf) [7]: 12500 ng·h/mL; half-life [8]: 4.37 h; clearance [9]: 2.69 mL/min/kg; Vd [10]: 0.635 L/kg; Cmax [4]: 3980 ng/mL; AUC(0-t) [5]: 47300 ng·h/mL; CC50 [3]: 200000 nM; AUC(0-inf) [11]: 52900 ng·h/mL; Tmax [12]: 6 h; half-life [13]: 7.95 h; bioavailability [14]: 84.3%
19 | 7.91 |  | Cc1nc(-c2ccc3c(c2)c(C#N)cn3CCS(C)(=O)=O)sc1C(=O)O | 0% | Cp (Plasma): < 20 ng/mL
20 | 8.51 | 2.9 h | Cc1nc(-c2ccc(OCC(C)C)c(C#N)c2)sc1C(=O)O [FEBUXOSTAT] |  | Cmax [4]: 16400 ng/mL; AUC(0-t) [5]: 61500 ng·h/mL
21 | 8.07 |  | Cc1nc(-c2ccc3c(c2)c(C#N)cn3Cc2ccc(F)cc2F)sc1C(=O)O | 16% | 
